Most compounds without a hit are left out; they make up all but 2.3% or so of the library.
TAAR1 ag: human TAAR1 agonism | activation, % at 3 µM | Q96RJ0 | hit rate 0.99% among 360,000 | CHO RD-HGA16 TAAR1, Fluo-8 calcium fluorescence; vehicle wells 0%, saturating PEA agonist 100%;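 active = activation above the mean activation of all test compounds in the run plus 3 SD, cut at about 38% in these data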
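System: CHO-derived RD-HGA16 cells with stable Gα16 and human TAAR1. Times: 17-24 h plating, Fluo-8 75 min 37 °C, 30 min RT. Measured by: calcium-sensitive Fluo-8 signal, excitation 470-495, emission 515-575 nm. Read-out basis: % activation relative to PEA EC100 response. Control set: DMSO and PEA EC100. Repeats: no replicates (n 1).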
TAAR1 antagonist: antagonists of human TAAR1. Q96RJ0. CHO RD-HGA16 TAAR1, Fluo-8 calcium fluorescence, antagonist. inhibition, % at 3 µM. hit rate 1.5% among 360,000;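 active = inhibition above a per-plate cutoff, the mean inhibition of test compounds on that plate plus 3 SD, cut at about 49% in these data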;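 also: 0% = DMSO plus EC80 beta-PEA response and 100% = DMSO alone without agonist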
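Test system – hTAAR1-expressing CHO RD-HGA16 cells, Gα16-coupled · Also added – β-PEA at EC80 concentration, post-compound challenge · Compound – 3 µM, single point · Incubation – dye loading 75 min at 37 °C, then 30 min room temperature · Measured by – Fluo-8 intracellular calcium dye fluorescence, real-time kinetic reads · Benchmarks – vehicle and agonist controls · Replicates – singlicate, one well per test compound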
V1aR counter: counter-screen for oxytocin receptor agonists: human V1a receptor agonists | hit rate 0.25% among 320,000 | CHO-V1R cells, Fluo-8 calcium fluorescence, agonist mode; 0% DMSO, 100% 3 nM vasopressin | activation, % at 3 µM | P37288 | AID 2797;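 active = activation above the mean activation of all tested compounds plus 3 SD, per screening run, cut at about 20% in these data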;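 also: signal is peak over basal fluorescence ratio across a 100 second FLIPR read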
Target sequence (P37288 whole entry, looked up): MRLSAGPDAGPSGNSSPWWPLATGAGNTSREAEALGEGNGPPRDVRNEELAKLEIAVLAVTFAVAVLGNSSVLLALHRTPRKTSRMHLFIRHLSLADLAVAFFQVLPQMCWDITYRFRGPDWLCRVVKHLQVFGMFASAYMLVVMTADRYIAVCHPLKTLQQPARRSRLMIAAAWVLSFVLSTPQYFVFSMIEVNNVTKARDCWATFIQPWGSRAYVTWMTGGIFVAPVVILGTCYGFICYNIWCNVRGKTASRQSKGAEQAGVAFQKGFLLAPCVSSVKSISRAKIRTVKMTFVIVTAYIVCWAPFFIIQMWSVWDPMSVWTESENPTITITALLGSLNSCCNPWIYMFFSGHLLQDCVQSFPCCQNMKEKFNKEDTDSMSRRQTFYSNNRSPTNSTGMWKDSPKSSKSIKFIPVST
OXTR agonist: agonists of human oxytocin receptor. P30559. CHO-OTR cells, Fluo-8 calcium fluorescence; normalized: DMSO 0%, oxytocin 100%. activation, % at 3 µM. hit rate 0.32% among 320,000. AID 2435;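 active = activation above the mean of all tested compounds plus 3 SD, cutoff set per screening run, cut at about 20% in these data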;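 also: peak over basal fluorescence ratio from a 100 s FLIPR kinetic read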
OXTR potentiate: human OXTR potentiation; CHO-OTR cells, Fluo-8 calcium fluorescence, potentiator mode; 0% = oxytocin EC15, 100% = EC100; activation, % at 3 µM; hit rate 0.061% among 320,000; AID 2445;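 active = activation above that plate's cutoff, the mean activation of tested compounds plus 3 SD, cut at about 6.6% in these data, passing the limit was not always enough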;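 also: 100% uses oxytocin at 75 nM as the full agonist control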
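Replication – single well per compound, singlicate · Assay system – CHO cell line stably expressing human OTR · Timing – 6 min pre-incubation, 100 s read · Measure – normalized max/min fluorescence ratio, % activation · Doses – 3.0 µM, one dose · Detection – Fluo-8 calcium dye fluorescence · Probe or stimulus – oxytocin near EC15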
The depositor's hits bear a star; x = not tested or not shown.

SMILES | TAAR1 ag | TAAR1 antagonist | V1aR counter | OXTR agonist | OXTR potentiate
CCOc1ccc(/C=N/NC(=O)c2ccc(Cn3cc([N+](=O)[O-])cn3)o2)cc1 | 1 | 6 | 3 | 1 | -11
COc1ccc2ccc(=O)oc2c1CC(=O)C(C)C | 0 | -16 | 0 | 0 | -7
Cn1c(C(=O)NC2CC2)cc2c(=O)n(C)c3ccccc3c21 | 2 | -10 | 0 | -1 | 5
CCN(CC)S(=O)(=O)c1ccc2oc(SCc3ccc(F)cc3)nc2c1 | 11 | 55* | 8 | 2 | -24
COc1cc(C2(c3ccc(O)c(OC)c3)C(=O)Nc3c(C)cc(Br)cc32)ccc1O | 31 | 51* | 4 | 6 | -15
Cc1c(NC(=O)Nc2ccc(Cl)c(Cl)c2)sc(=S)n1C | 41* | 6 | 4 | 5 | -14
CC1CN(C(=O)c2cc(S(=O)(=O)N(C)c3ccc(F)cc3)ccc2Cl)CC(C)O1 (stereo not drawn) | 5 | -29 | 3 | -1 | -7
O=C(O)C1=CC[C@@H](c2ccc(Cl)cc2)N(S(=O)(=O)c2ccc(Cl)cc2)[C@H]1c1ccc(Br)cc1 | 0 | 52* | -1 | -1 | -6
CCOc1ccc(S(=O)(=O)Nc2ccc(C(=O)N3CC(C)OC(C)C3)cc2)cc1 (stereo not drawn) | 57* | 26 | 27* | 34* | -18
CCN(CC)c1ccc(S(=O)(=O)N2CCOCC2)cc1NC(=O)COC(=O)/C=C/c1ccc(O)c(OC)c1 | 9 | 45 | x | x | x
O[C@@H]1CN(C2CCCCC2)CC[C@H]1N1CCN(CCc2ccccc2)CC1 | x | x | 0 | 0 | -14
COc1ccc(S(=O)(=O)N2CCC(C(=O)N[C@@H](C)C(=O)NC3CCCC3)CC2)cc1 | 1 | -16 | 0 | 1 | -4
COc1ccc(C(=O)Nc2cccc(NC(C)=O)c2)cc1OC | 3 | -12 | 0 | 0 | -1
OCCCc1nc2n(n1)C(c1cccs1)C=C(c1ccc(Br)cc1)N2 (stereo not drawn) | x | x | 109* | 160* | -11
COc1ccc2c(c1)C1CC(C)(NC(=O)C1S(=O)(=O)c1ccc(F)cc1)O2 (stereo not drawn) | 1 | -14 | -1 | -1 | -6
Cc1cc(C(=O)CCC(=O)N(C)CC(=O)Nc2c(Cl)cccc2Cl)c(C)s1 | 1 | -8 | 2 | 0 | -3
C=CCc1cccc2cc(C(=O)N(CC)CC)c(=O)oc12 | 2 | 106* | 1 | -1 | -3
Cc1ccc2nc(N(CCCN(C)C)C(=O)c3ccc(S(=O)(=O)N4CCCCCC4)cc3)sc2c1 | 50* | 15 | 17 | 14 | -13
COc1ccccc1CNc1nc(Nc2cccc(-c3cnco3)c2)c2sccc2n1 | 2 | 76* | x | x | x
Cn1c(/C(C#N)=C(\O)CN2CCN(Cc3ccccc3)CC2)nc2ccccc21 | 2 | -22 | 1 | -1 | -6
Nc1nc(SCC(=O)Nc2ccccc2)[nH]c(=O)c1-c1ccccc1 | 6 | -2 | -1 | 0 | -2
C=CC[C@@H](CC(=O)N(CCO)Cc1ccccc1)C(=O)N[C@@H](COC(=O)[C@@H](CC=C)CC(=O)OC(C)(C)C)Cc1c[nH]c2ccccc12 | 14 | 55* | 0 | -2 | -8
O=C(c1ccc2c(c1)OCCO2)N1CCN(c2ccc([N+](=O)[O-])cc2)CC1 | x | x | 2 | 1 | -4
O=C(Cn1cccc1C(=O)c1ccccc1)NCc1ccccc1Cl | 3 | -33 | 0 | -2 | -2
COC(=O)[C@H](C)[C@@H]1C[C@@]1(C)[C@@H](NC(=O)OCc1ccccc1)c1ccccc1 | 14 | 29 | -2 | -1 | -4
SMILES | TAAR1 ag | TAAR1 antagonist | V1aR counter | OXTR agonist | OXTR potentiate
C/C(COc1ccccc1)=N\NC(=O)c1nnn(-c2nonc2N)c1CSc1ccccc1 | 3 | 3 | 3 | 1 | -7
COc1cccc(CN(C)C(=O)c2cc(-c3ccc(OC)c(OC)c3)nc3ccccc23)c1 | 3 | 51* | x | x | x
CC(CC(=O)N1CCN(c2ccccc2)CC1)S(=O)(=O)c1ccc2c(c1)NC(=O)CO2 (stereo not drawn) | 17 | 53* | 14 | 11 | -10
C1CCC(CNc2c3c(nc4nnnn24)CCCC3)CC1 | 6 | -2 | 0 | 0 | -7
CC12CS(=O)(=O)CC1SC(=S)N2Cc1ccccc1 (stereo not drawn) | 3 | 5 | 3 | 0 | -14
NS(=O)(=O)c1cccc(NC(=O)CSc2nnc(C3CC3)n2-c2ccccc2)c1 | 2 | -17 | 1 | 0 | -4
CCOP(=O)(c1ccccc1)c1nc(-c2ccccc2C)oc1N1CCCCC1 (stereo not drawn) | 60* | -12 | 1 | 1 | -1

Assay outcomes from PubChem.
